Assay results taken from PubChem BioAssay.
Activity calls are given as the source filed them.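 The calls were made as follows, unless noted: active = viability at or under a set limit in both replicates, limit being median viability minus 3 SD (cut at about 48% in these data, passing the limit was not always enough); inconclusive = at or under the limit in just one replicate; inactive = at or above the limit in both replicates.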

Assays:
[1] = Her2 expression decrease, cell viability multiplex – SKBR3 breast tumor cells, AlphaScreen, ATP viability, primary screen (AID 461;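 active = Her2 level under about 52% in both replicate screens, with viability over 70% of control, limit read from the data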;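 as to Her2 level: lower value means less Her2 protein in the cells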;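 as to viability: percent of carrier control wells set as 100% viability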); conditions: SKBR3 Her2 protein level, 18-24 h, measured here: SKBR3 viability, ATP luminescence, at 10 µM
[2] = biological target: Receptor tyrosine-protein kinase erbB-2 (Homo sapiens) (UniProt P04626); experiment: as above; conditions: 18-24 h, at 10 µM, stronger effect = lower value
[3] = reduced viability of SK-BR-3 breast cancer cells – cell-based, 24 h, human, pilot screen (AID 572;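 active = viability at or below 10% of carrier control in both of two separate runs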;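 also: compound exposure lasted between 18 and 24 h rather than exactly 24 h; 100% = carrier-treated control wells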); conditions: SK-BR-3 viability, CellTiter-Glo luminescence, at 10 µM, stronger effect = lower value
[4] = HUVEC growth inhibition – cell-based, human, primary screen (AID 575;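 active = viability at or below 30% in both replicate assays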;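 also: 100% = median of untreated cell wells with 0.1% DMSO on each plate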); conditions: HUVEC proliferation, CellTiter-Glo luminescence, 72 h; at 10 µM; stronger effect = lower value
Outline: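 Assay system: Primary human umbilical vein endothelial cells | Quantity: 1250 cells per well | Medium: Supplemented EBM, 2% fetal bovine serum | Detection: CellTiter-Glo luminescence measuring cellular ATP | Read-out: % viability vs DMSO wells | Plate: Collagen-coated 384-well format | Times: 72 h exposure, 37 °C, 5% CO2, 30 min RT equilibration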

[5] = H69AR cell proliferation blockers – human, duplicate replicates, primary screen (AID 580); conditions: H69AR lung tumor cells viability, ATP luminescence, 72 h; at 10 µM; stronger effect = lower value;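 also: 100% = mean luminescence of untreated wells and 0% = no signal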
[6] = MRP1 drug-resistance reversers in H69AR cells – cell-based, doxorubicin co-treatment, pilot screen (AID 601;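 active = viability loss from added drug above about 55%, and viability with drug at most 40%, in both replicates, limit read from the data, passing the limit was not always enough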); conditions: CellTiter-Glo, 72 h, at 10 µM; for differential viability (reversal): stronger effect = higher value
[7] = yeast transport mutant growth inhibition pilot in 384-well plates, post-Golgi transport modulator project (AID 636; in the data active = inhibition above about 31%); conditions: absorbance 615 nm, about 18 h, stronger effect = higher value
[8] = growth suppression of yeast trafficking mutant, preliminary HTS, modulators of trafficking downstream of Golgi apparatus project, 1536-format plate, OD 615 nm (AID 637; in the data active = inhibition above about 30%); conditions: yeast transport mutant growth, absorbance 615 nm, 18 h; stronger effect = higher value
[9] = H69AR cells + 2 uM doxorubicin, measured here: viability with 2 uM doxorubicin, stronger effect = lower value
[10] = H69AR cells, compound alone cytotoxicity

Chain of Receptor tyrosine-protein kinase erbB-2 (Homo sapiens) (P04626 whole entry, looked up): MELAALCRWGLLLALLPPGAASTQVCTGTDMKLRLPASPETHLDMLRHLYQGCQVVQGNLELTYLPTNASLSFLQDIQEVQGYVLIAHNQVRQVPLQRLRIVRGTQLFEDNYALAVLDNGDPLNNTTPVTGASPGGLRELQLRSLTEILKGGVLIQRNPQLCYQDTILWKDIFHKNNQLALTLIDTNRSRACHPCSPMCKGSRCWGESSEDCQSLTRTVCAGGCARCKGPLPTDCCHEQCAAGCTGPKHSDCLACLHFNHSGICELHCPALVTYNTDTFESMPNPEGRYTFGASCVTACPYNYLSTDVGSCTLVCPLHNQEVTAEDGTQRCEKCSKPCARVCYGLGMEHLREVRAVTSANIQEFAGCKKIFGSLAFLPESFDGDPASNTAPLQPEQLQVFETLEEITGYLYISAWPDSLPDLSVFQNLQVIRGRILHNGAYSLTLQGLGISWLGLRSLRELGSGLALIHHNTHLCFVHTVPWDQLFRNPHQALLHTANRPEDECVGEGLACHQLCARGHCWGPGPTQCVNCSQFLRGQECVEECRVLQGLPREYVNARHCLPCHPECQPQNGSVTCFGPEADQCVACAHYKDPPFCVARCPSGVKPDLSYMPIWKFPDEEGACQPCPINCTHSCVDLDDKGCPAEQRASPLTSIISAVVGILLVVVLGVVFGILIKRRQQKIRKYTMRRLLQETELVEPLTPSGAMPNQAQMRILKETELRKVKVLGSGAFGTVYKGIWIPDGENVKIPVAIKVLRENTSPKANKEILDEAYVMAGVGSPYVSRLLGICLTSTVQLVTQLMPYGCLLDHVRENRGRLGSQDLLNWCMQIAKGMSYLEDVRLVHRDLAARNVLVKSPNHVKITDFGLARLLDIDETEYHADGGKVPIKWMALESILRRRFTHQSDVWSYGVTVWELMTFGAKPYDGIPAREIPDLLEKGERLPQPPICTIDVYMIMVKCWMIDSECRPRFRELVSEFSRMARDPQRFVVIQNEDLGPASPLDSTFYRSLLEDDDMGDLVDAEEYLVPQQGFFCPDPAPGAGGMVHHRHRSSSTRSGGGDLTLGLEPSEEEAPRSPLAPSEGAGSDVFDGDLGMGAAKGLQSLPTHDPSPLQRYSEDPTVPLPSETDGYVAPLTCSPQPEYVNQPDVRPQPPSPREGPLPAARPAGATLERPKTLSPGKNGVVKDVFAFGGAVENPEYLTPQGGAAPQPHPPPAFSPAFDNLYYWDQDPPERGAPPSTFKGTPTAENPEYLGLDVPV

Row | SMILES | viability [1] [%] | Her2 level [2] | viability [3] | viability [4] | viability [5] | differential viability (reversal) ([6]; H69AR cells + 2 uM doxorubicin) | viability [6, 9] [%] | viability [6, 10] [%] | inhibition [7] | inhibition [8]
1 | Cc1cccc(CCNC(=O)CCc2nc(-c3ccccc3F)no2)c1 | 91.5 | 104% (inactive) | 91.5% (inactive) | 89.1% (inactive) | 93.5% (inactive) | 9.82% (inactive) | 83.7 | 93.5 | -2.37% (inactive) | -5% (inactive)
2 | Cc1cccc(C)c1OCc1nnc2c3cnn(C)c3ncn12 | 100 | 138% (inactive) | 100% (inactive) | 105% (inactive) | 91.9% (inactive) | -2.03% (inactive) | 94 | 91.9 | -2.11% (inactive) | -4.59% (inactive)
3 | O=C(NCCC1=CCCCC1)C1CCN(S(=O)(=O)c2cccc3nsnc23)CC1 | 104 | 92.5% (inactive) | 104% (inactive) | 58.5% (inactive) | 96.5% (inactive) | 14.2% (inactive) | 82.4 | 96.5 | -5.33% (inactive) | 0.98% (inactive)
4 | COc1ccc(C(=O)NCc2ccccc2OC)cc1 | 110 | 100% (inactive) | 110% (inactive) | 93.8% (inactive) | 105% (inactive) | 9.52% (inactive) | 95.8 | 105 | -6.58% (inactive) | -3.17% (inactive)
5 | c1coc(Cn2nnnc2CN2CCN(C3CCCC3)CC2)c1 | 90.5 | 107% (inactive) | 90.5% (inactive) | 92.8% (inactive) | 93.2% (inactive) | 4.64% (inactive) | 88.6 | 93.2 | -4.67% (inactive) | -8.41% (inactive)
6 | Cc1nnc(SCC(=O)N2CC(=O)Nc3ccccc32)n1-c1ccccc1 | 93 | 90% (inactive) | 93% (inactive) | 102% (inactive) | 97% (inactive) | 2.75% (inactive) | 94.3 | 97 | -4.53% (inactive) | 4.84% (inactive)
7 | COc1ccc(C2=Nn3c(nnc3-c3ccccc3)SC2)cc1OC | 124 | 101% (inactive) | 124% (inactive) | 78.1% (inactive) | 81.7% (inactive) | 2.4% (inactive) | 79.3 | 81.7 | -4.47% (inactive) | 5.65% (inactive)
8 | COC(=O)Nc1nnc(CCc2ccccc2)s1 | 115 | 97.5% (inactive) | 115% (inactive) | 97.2% (inactive) | 95.2% (inactive) | 14.9% (inactive) | 80.3 | 95.2 | -7.07% (inactive) | 9.52% (inactive)
9 | O=C(Nc1cccnc1)c1ccc2c(c1)OCO2 | 119 | 121% (inactive) | 119% (inactive) | 99.6% (inactive) | 97.7% (inactive) | 13.8% (inactive) | 83.9 | 97.7 | -5.33% (inactive) | 9.84% (inactive)
10 | CCOC(=O)c1c(C)oc2ccc(OCC(N)=O)cc12 | 120 | 95% (inactive) | 120% (inactive) | 72.3% (inactive) | 97.1% (inactive) | 1.68% (inactive) | 95.4 | 97.1 | -0.79% (inactive) | -5.4% (inactive)
11 | CC1CN=C(N(C(=O)Nc2ccccc2)c2ccc(S(=O)(=O)N3CCOCC3)cc2)S1 (stereo not given) | 95.5 | 108% (inactive) | 95.5% (inactive) | 91.5% (inactive) | 95.3% (inactive) | 16.8% (inactive) | 78.5 | 95.3 | -0.51% (inactive) | -8.67% (inactive)
12 | COCC(=O)N(c1ccc(C(C)C)cc1)C1C=CS(=O)(=O)C1 (stereo not given) | 93.5 | 80% (inactive) | 93.5% (inactive) | 78.9% (inactive) | 89.6% (inactive) | 0.84% (inactive) | 88.8 | 89.6 | -3.08% (inactive) | 0.83% (inactive)
13 | CC1=CCC(C(C)(C)NC(=O)c2ccccc2)C/C1=N\O (stereo not given) | 104 | 98.5% (inactive) | 104% (inactive) | 112% (inactive) | 106% (inactive) | 17.3% (inactive) | 88.6 | 106 | -0.81% (inactive) | 4.44% (inactive)
14 | Cc1ccc(S(=O)(=O)N2CCN(CCO)CC2)cc1-c1nnc2c3ccccc3c(C)nn12 | 104 | 94% (inactive) | 104% (inactive) | 99.4% (inactive) | 96.2% (inactive) | 2.01% (inactive) | 94.2 | 96.2 | -5.07% (inactive) | -2.79% (inactive)
